Test [1] deals with Mus musculus. Kind of test: Anxiolytic activity in mouse assessed as increase in time spent in the open arm pretreated with 1 mg/kg, ip 5-HT3 receptor blocker ondansetron followed by compound administration measured for 3 mins by elevated plus maze test. Format: functional, organism-based. In a few lines: (§1)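 Elevated plus maze in mice, 3 min screen. Read-out is percent of time spent in the open arms versus vehicle-treated mice. Diazepam reference at 1 mg/kg. Pretreatment with bicuculline (0.1 mg/kg, i.p.) or ondansetron (1 mg/kg, i.p.) preceded the test agent. n = 6/group. One-way ANOVA followed by Bonferroni, P<0.05.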

Test [2] is filed under the species Mus musculus. The experiment in a line: Anxiolytic activity in mouse assessed as increase in time spent in the light area measured for 3 mins by dark-light transition test. Format: functional, organism-based. In a few lines:
(§2)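 Dark-light transition box in mice, 3 min session. Cumulative time spent in the light area was recorded. Diazepam reference at 1 mg/kg i.p. Antagonist arms were pretreated with bicuculline (0.1 mg/kg, i.p.) or ondansetron (1 mg/kg, i.p.) before the test agent. n = 6. One-way ANOVA with Bonferroni comparisons, P<0.05.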

For test [3], the system named is Mus musculus. Kind of test: Anxiolytic activity in mouse assessed as increase in time spent in the light area pretreated with 0.1 mg/kg, ip GABA-A blocker bicuculline followed by compound administration measured for 3 mins by dark-light transition test. Format: functional, organism-based. In a few lines: as §2
Test [4] deals with Mus musculus. Kind of test: Anxiolytic activity in mouse assessed as increase in time spent in the light area pretreated with 1 mg/kg, ip 5-HT3 receptor blocker ondansetron followed by compound administration measured for 3 mins by dark-light transition test. The class given is functional, organism-based. The procedure, abridged: as §2
For test [5], the species on record is Mus musculus. Kind of test: Anxiolytic activity in mouse assessed as increase in time spent in the open arm measured for 3 mins by elevated plus maze test relative to vehicle treated control. The class given is functional, organism-based. The procedure, abridged:
as §1

The test system of test [6] is Mus musculus. The experiment in a line: Anxiolytic activity in mouse assessed as increase in time spent in the open arm pretreated with 0.1 mg/kg, ip GABA-A blocker bicuculline followed by compound administration measured for 3 mins by elevated plus maze test. The class given is functional, organism-based. In a few lines:
as §1

The species named for test [7] is Mus musculus. The experiment in a line: Anticonvulsant activity in mouse assessed as time to death post pentylenetetrazole challenge measured for 20 mins. Format: functional. The procedure, abridged:
(§3)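 Mice given an acute pentylenetetrazole challenge (70 mg/kg, i.p.). Time to death recorded over a 20 min observation. Some groups were pretreated with bicuculline (0.1 mg/kg, i.p.) or ondansetron (1 mg/kg, i.p.) before the test agent. n = 6 per group. One-way ANOVA with Bonferroni post-test, P<0.05.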

The subject of test [8] is Mus musculus. The experiment in a line: Anticonvulsant activity in mouse model of PTZ-induced seizures assessed as prolongation of death time post pentylenetetrazole challenge pretreated with 0.1 mg/kg, ip GABA-A blocker bicuculline followed by compound administration measured for 20 mins. The class given is functional, organism-based. The procedure, abridged: as §3
For test [9], the system named is Mus musculus. Kind of test: Anticonvulsant activity in mouse model of PTZ-induced seizures assessed as prolongation of death time post pentylenetetrazole challenge pretreated with 1 mg/kg, ip 5-HT3 receptor blocker ondansetron followed by compound administration measured for 20 mins. The class given is functional, organism-based. The procedure, abridged:
as §3

Test [10] relates to Mus musculus. The experiment in a line: Anxiolytic activity in mouse assessed as increase in time spent in the light area at 1 mg/kg, ip measured for 3 mins by dark-light transition test. Format: functional, organism-based. In a few lines: as §2
The test system of test [11] is Mus musculus. The experiment in a line: Anxiolytic activity in mouse assessed as increase in time spent in the open arm at 1 mg/kg measured for 3 mins by elevated plus maze test relative to vehicle treated control. The class given is functional, organism-based. The procedure, abridged:
as §1

Active and inactive are the calls of the source. No cut-off for these calls is given here.

On to `CCCCCCCCCCCCCC/C=C/C=C/[C@@H](O)[C@H](CO)NC(=O)CCCCCCCCCCCC`, for which the result in the test with Mus musculus [1], in the test filed under Mus musculus [2], in the test with Mus musculus [4], in the test filed under Mus musculus [5] and in the test on Mus musculus [9] was Active. For the same compound, the outcome with Mus musculus [3], in the test with Mus musculus [6] and in the test with Mus musculus [8] was inactive. For the same compound, in the test filed under Mus musculus [7], the Time is on record as 911 s.
Take `CN1C(=O)CN=C(c2ccccc2)c2cc(Cl)ccc21` [DIAZEPAM]: the result in the test with Mus musculus [10] and with Mus musculus [11] was Active. Also, the Time in the test filed under Mus musculus [7] is 536 s.

Values taken from ChEMBL document CHEMBL3734687, “Mechanism of action of antiepileptic ceramide from Red Sea soft coral Sarcophyton auritum” (2015).
